# Laboratory results taken from ChEMBL document CHEMBL1687796, “Synthesis and spectrum of the neoglycoside ACHN-490” (2010).
# How the values were obtained:
# Format in all cases: functional
# [1] = test system: Staphylococcus aureus; experiment: Antibacterial activity against aminoglycoside-resistant Staphylococcus aureus expressing APH(2'') + AAC(6') by broth microdilution method
# Outline: (§1)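 MICs were measured by broth microdilution following CLSI guidance. The strains formed a 25-strain screening panel with diverse aminoglycoside resistance mechanisms. The panel included Gram-negative and S. aureus strains carrying key aminoglycoside-modifying enzymes, strains with altered permeability or efflux, and an armA ribosomal methyltransferase strain.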
# [2] = test system: Acinetobacter; experiment: Antibacterial activity against aminoglycoside-resistant Acinetobacter spp. expressing APH(3')-6 by broth microdilution method
# Outline: (§2)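 Clinical aminoglycoside-resistant isolates were each carrying a single aminoglycoside-modifying enzyme. […] MICs were determined by CLSI broth microdilution.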
# [3] = test system: Acinetobacter baumannii; experiment: Antibacterial activity against aminoglycoside-susceptible Acinetobacter baumannii by broth microdilution method
# [4] = test system: Acinetobacter baumannii; experiment: Antibacterial activity against Acinetobacter baumannii ATCC 19606 by broth microdilution method; settings: ATCC 19606 = CIP 70.34 = JCM 6841; outline: as §1
# [5] = test system: Acinetobacter calcoaceticus; experiment: Antibacterial activity against aminoglycoside-resistant Acinetobacter calcoaceticus expressing AAC(6')-1 by broth microdilution method; outline: as §2
# [6] = test system: Pseudomonas aeruginosa; experiment: Antibacterial activity against Pseudomonas aeruginosa ATCC 27853 by broth microdilution method
# [7] = test system: Pseudomonas aeruginosa; experiment: Antibacterial activity against wild type Pseudomonas aeruginosa expressing efflux pump by broth microdilution method
# Outline: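 MIC was determined by CLSI broth microdilution, read in μg/ml. The strain came from a 25-strain screening panel with diverse aminoglycoside resistance mechanisms. The panel included strains with changes in permeability or efflux, key aminoglycoside-modifying enzymes and an armA methyltransferase strain.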
# [8] = test system: Pseudomonas aeruginosa; experiment: Antibacterial activity against efflux pump deficient Pseudomonas aeruginosa by broth microdilution method
# [9] = test system: Pseudomonas aeruginosa; experiment: Antibacterial activity against Pseudomonas aeruginosa expressing mexXY operon by broth microdilution method; outline: as §1
# [10] = test system: Pseudomonas aeruginosa; experiment: Antibacterial activity against Pseudomonas aeruginosa expressing ANT(4')-2 by broth microdilution method; outline: as §1
# [11] = test system: Pseudomonas aeruginosa; experiment: Antibacterial activity against Pseudomonas aeruginosa expressing AAC(3)-1 by broth microdilution method
# [12] = test system: Pseudomonas aeruginosa; experiment: Antibacterial activity against Pseudomonas aeruginosa expressing AAC(6')-2 by broth microdilution method
# [13] = test system: Citrobacter; experiment: Antibacterial activity against Citrobacter spp. by broth microdilution method
# Outline: (§3)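 MICs were determined by CLSI broth microdilution against clinical isolate panels that included aminoglycoside-resistant isolates. […] MIC90 was derived per group and not calculated when n was <10. Imipenem, ceftobiprole, ciprofloxacin and tigecycline MICs were also determined for the resistant isolates.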
# [14] = test system: Escherichia coli; experiment: Antibacterial activity against Escherichia coli by broth microdilution method; outline: as §3
# [15] = test system: Enterobacter sp.; experiment: Antibacterial activity against Enterobacter spp. by broth microdilution method; outline: as §3
# [16] = test system: Klebsiella sp.; experiment: Antibacterial activity against Klebsiella spp. by broth microdilution method; outline: as §3
# [17] = test system: Proteus mirabilis; experiment: Antibacterial activity against Proteus mirabilis by broth microdilution method; outline: as §3
# [18] = Antibacterial activity against indole positive Proteae by broth microdilution method; outline: as §3
# [19] = test system: Serratia sp.; experiment: Antibacterial activity against Serratia spp. by broth microdilution method; outline: as §3
# [20] = test system: Staphylococcus sp.; experiment: Antibacterial activity against Staphylococcus spp. by broth microdilution method; outline: as §3
# [21] = test system: Acinetobacter sp.; experiment: Antibacterial activity against Acinetobacter spp. by broth microdilution method; outline: as §3
# [22] = test system: Pseudomonas aeruginosa; experiment: Antibacterial activity against Pseudomonas aeruginosa by broth microdilution method; outline: as §3
# [23] = test system: Klebsiella pneumoniae; experiment: Antibacterial activity against aminoglycoside-resistant Klebsiella pneumoniae expressing AAC(3)-1 by broth microdilution method; outline: as §2
# [24] = test system: Citrobacter freundii; experiment: Antibacterial activity against aminoglycoside-resistant Citrobacter freundii expressing AAC(3)-2 by broth microdilution method; outline: as §2
# [25] = test system: Klebsiella aerogenes; experiment: Antibacterial activity against aminoglycoside-resistant Enterobacter aerogenes expressing AAC(3)-2 by broth microdilution method; outline: as §2
# [26] = test system: Enterobacter cloacae; experiment: Antibacterial activity against aminoglycoside-resistant Enterobacter cloacae expressing AAC(3)-2 by broth microdilution method; outline: as §2
# [27] = test system: Escherichia coli; experiment: Antibacterial activity against aminoglycoside-resistant Escherichia coli expressing AAC(3)-2 by broth microdilution method; outline: as §2
# [28] = test system: Klebsiella oxytoca; experiment: Antibacterial activity against aminoglycoside-resistant Klebsiella oxytoca expressing AAC(3)-2 by broth microdilution method; outline: as §2
# [29] = test system: Klebsiella pneumoniae; experiment: Antibacterial activity against aminoglycoside-resistant Klebsiella pneumoniae expressing AAC(3)-2 by broth microdilution method; outline: as §2
# [30] = test system: Serratia liquefaciens; experiment: Antibacterial activity against aminoglycoside-resistant Serratia liquefaciens expressing AAC(3)-2 by broth microdilution method; outline: as §2
# [31] = test system: Escherichia coli; experiment: Antibacterial activity against aminoglycoside-resistant Escherichia coli expressing AAC(3)-4 by broth microdilution method; outline: as §2
# [32] = test system: Klebsiella pneumoniae; experiment: Antibacterial activity against aminoglycoside-resistant Klebsiella pneumoniae expressing AAC(3)-4 by broth microdilution method; outline: as §2
# [33] = test system: Citrobacter freundii; experiment: Antibacterial activity against aminoglycoside-resistant Citrobacter freundii expressing AAC(6')-1 by broth microdilution method; outline: as §2
# [34] = test system: Klebsiella aerogenes; experiment: Antibacterial activity against aminoglycoside-resistant Enterobacter aerogenes expressing AAC(6')-1 by broth microdilution method; outline: as §2
# [35] = test system: Enterobacter cloacae; experiment: Antibacterial activity against aminoglycoside-resistant Enterobacter cloacae expressing AAC(6')-1 by broth microdilution method; outline: as §2
# [36] = test system: Escherichia coli; experiment: Antibacterial activity against aminoglycoside-resistant Escherichia coli expressing AAC(6')-1 by broth microdilution method; outline: as §2
# [37] = test system: Klebsiella oxytoca; experiment: Antibacterial activity against aminoglycoside-resistant Klebsiella oxytoca expressing AAC(6')-1 by broth microdilution method; outline: as §2
# [38] = test system: Klebsiella pneumoniae; experiment: Antibacterial activity against aminoglycoside-resistant Klebsiella pneumoniae expressing AAC(6')-1 by broth microdilution method; outline: as §2
# [39] = test system: Serratia marcescens; experiment: Antibacterial activity against aminoglycoside-resistant Serratia marcescens expressing AAC(6')-1 by broth microdilution method; outline: as §2
# [40] = test system: Staphylococcus aureus; experiment: Antibacterial activity against aminoglycoside-resistant Staphylococcus aureus expressing ANT(4',4'')-2 by broth microdilution method; outline: as §2
# [41] = test system: Staphylococcus epidermidis; experiment: Antibacterial activity against aminoglycoside-resistant Staphylococcus epidermidis expressing ANT(4',4'')-2 by broth microdilution method; outline: as §2
# [42] = test system: Staphylococcus aureus; experiment: Antibacterial activity against aminoglycoside-resistant Staphylococcus aureus expressing APH(2'') + AAC(6')-1 by broth microdilution method; outline: as §2
# [43] = test system: Staphylococcus epidermidis; experiment: Antibacterial activity against aminoglycoside-resistant Staphylococcus epidermidis expressing APH(2'') + AAC(6')-1 by broth microdilution method; outline: as §2
# [44] = test system: Acinetobacter baumannii; experiment: Antibacterial activity against aminoglycoside-resistant Acinetobacter baumannii expressing […] by broth microdilution method; outline: as §2
# [45] = test system: Acinetobacter baumannii; experiment: Antibacterial activity against aminoglycoside-resistant Acinetobacter baumannii expressing ANT(2'')-1 by broth microdilution method; outline: as §2
# [46] = test system: Acinetobacter baumannii; experiment: Antibacterial activity against aminoglycoside-resistant Acinetobacter baumannii expressing APH(3')-6 by broth microdilution method; outline: as §2
# [47] = test system: Pseudomonas aeruginosa; experiment: Antibacterial activity against aminoglycoside-resistant Pseudomonas aeruginosa expressing AAC(6')-2 by broth microdilution method; outline: as §2
# [48] = test system: Pseudomonas aeruginosa; experiment: Antibacterial activity against aminoglycoside-resistant Pseudomonas aeruginosa expressing ANT(2'')-1 by broth microdilution method; outline: as §2
# [49] = test system: Staphylococcus epidermidis; experiment: Antibacterial activity against aminoglycoside-resistant Staphylococcus epidermidis expressing APH(3')-3 by broth microdilution method
# [50] = test system: Klebsiella pneumoniae; experiment: Antibacterial activity against Klebsiella pneumoniae ATCC 10031 by broth microdilution method; outline: as §1
# [51] = test system: Escherichia coli; experiment: Antibacterial activity against aminoglycoside-resistant Escherichia coli expressing ANT(6')-1 by broth microdilution method; outline: as §2
# [52] = test system: Escherichia coli; experiment: Antibacterial activity against Escherichia coli ATCC 25922 by broth microdilution method; outline: as §1
# [53] = test system: Escherichia coli; experiment: Antibacterial activity against aminoglycoside-resistant Escherichia coli expressing ANT(2'')-1 by broth microdilution method; outline: as §2
# [54] = test system: Escherichia coli; experiment: Antibacterial activity against aminoglycoside-resistant Escherichia coli expressing ANT(3)-2 by broth microdilution method; outline: as §2
# [55] = test system: Escherichia coli; experiment: Antibacterial activity against aminoglycoside-resistant Escherichia coli expressing armA methylase by broth microdilution method; outline: as §1
# [56] = test system: Serratia marcescens; experiment: Antibacterial activity against aminoglycoside-resistant Serratia marcescens expressing ANT(2''), AAC(6') by broth microdilution method; outline: as §1
sequence,measurement,setting,value
GENTAMICIN,MIC,[1],> 64 µg/mL
same,MIC,[2],1 µg/mL
same,MIC,[3],1 µg/mL
same,MIC,[4],16 µg/mL
same,MIC,[5],8 µg/mL
same,MIC,[6],1 µg/mL
same,MIC,[7],1 µg/mL
same,MIC,[8],0.125 µg/mL
same,MIC,[9],2 µg/mL
same,MIC,[10],4 µg/mL
same,MIC,[11],64 µg/mL
same,MIC,[12],32 µg/mL
same,MIC50,[13],> 64 µg/mL
same,MIC50,[14],64 µg/mL
same,MIC90,[14],> 64 µg/mL
same,MIC50,[15],32 µg/mL
same,MIC90,[15],> 64 µg/mL
same,MIC50,[16],32 µg/mL
same,MIC90,[16],> 64 µg/mL
same,MIC50,[17],32 µg/mL
same,MIC90,[17],> 64 µg/mL
same,MIC50,[18],> 64 µg/mL
same,MIC50,[19],64 µg/mL
same,MIC50,[20],32 µg/mL
same,MIC90,[20],> 64 µg/mL
same,MIC50,[21],> 64 µg/mL
same,MIC90,[21],> 64 µg/mL
same,MIC50,[22],> 64 µg/mL
same,MIC90,[22],> 64 µg/mL
same,MIC,[23],32 µg/mL
same,MIC,[24],62 µg/mL
same,MIC,[25],62 µg/mL
same,MIC,[26],62 µg/mL
same,MIC,[27],62 µg/mL
same,MIC,[28],62 µg/mL
same,MIC,[29],62 µg/mL
same,MIC,[30],62 µg/mL
same,MIC,[31],16 µg/mL
same,MIC,[32],16 µg/mL
same,MIC,[33],1 µg/mL
same,MIC,[34],1 µg/mL
same,MIC,[35],1 µg/mL
same,MIC,[36],1 µg/mL
same,MIC,[37],1 µg/mL
same,MIC,[38],1 µg/mL
same,MIC,[39],1 µg/mL
same,MIC,[40],1 µg/mL
same,MIC,[41],1 µg/mL
same,MIC,[42],50 µg/mL
same,MIC,[43],50 µg/mL
same,MIC,[44],16 µg/mL
same,MIC,[45],> 64 µg/mL
same,MIC,[46],4 µg/mL
same,MIC,[47],64 µg/mL
same,MIC,[48],56 µg/mL
same,MIC,[49],1 µg/mL
same,MIC,[50],0.125 µg/mL
same,MIC,[51],4 µg/mL
same,MIC,[52],1 µg/mL
same,MIC,[53],> 64 µg/mL
same,MIC,[54],> 64 µg/mL
same,MIC,[55],> 64 µg/mL
same,MIC,[56],4 µg/mL
